Values belong to the compound of their own block, whether it stands above or below them.
How the values were obtained:
[1] = molecular target: T1, Sodium channel protein type 10 subunit alpha (Homo sapiens, UniProt Q9Y5Y9); assay: Inhibition of human recombinant Nav1.8 channel expressed in HEK293 cells at 0.1 uM by whole cell voltage clamp technique; format: cell-based
Procedure, shortened: (§1)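 HEK293 cells stably expressing recombinant human sodium channels, grown in high-glucose DMEM, 10% FBS, 2 mM sodium pyruvate, G418. Whole-cell voltage clamp; pipettes 0.8–2.5 MΩ; internal (mM) 135 CsF, 10 CsCl, 5 EGTA, 5 NaCl, 10 HEPES, pH 7.3 with CsOH. Holding pre-pulse set at midpoint of steady-state inactivation for each subtype.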
Target sequence in this assay (Q9Y5Y9 whole entry, looked up): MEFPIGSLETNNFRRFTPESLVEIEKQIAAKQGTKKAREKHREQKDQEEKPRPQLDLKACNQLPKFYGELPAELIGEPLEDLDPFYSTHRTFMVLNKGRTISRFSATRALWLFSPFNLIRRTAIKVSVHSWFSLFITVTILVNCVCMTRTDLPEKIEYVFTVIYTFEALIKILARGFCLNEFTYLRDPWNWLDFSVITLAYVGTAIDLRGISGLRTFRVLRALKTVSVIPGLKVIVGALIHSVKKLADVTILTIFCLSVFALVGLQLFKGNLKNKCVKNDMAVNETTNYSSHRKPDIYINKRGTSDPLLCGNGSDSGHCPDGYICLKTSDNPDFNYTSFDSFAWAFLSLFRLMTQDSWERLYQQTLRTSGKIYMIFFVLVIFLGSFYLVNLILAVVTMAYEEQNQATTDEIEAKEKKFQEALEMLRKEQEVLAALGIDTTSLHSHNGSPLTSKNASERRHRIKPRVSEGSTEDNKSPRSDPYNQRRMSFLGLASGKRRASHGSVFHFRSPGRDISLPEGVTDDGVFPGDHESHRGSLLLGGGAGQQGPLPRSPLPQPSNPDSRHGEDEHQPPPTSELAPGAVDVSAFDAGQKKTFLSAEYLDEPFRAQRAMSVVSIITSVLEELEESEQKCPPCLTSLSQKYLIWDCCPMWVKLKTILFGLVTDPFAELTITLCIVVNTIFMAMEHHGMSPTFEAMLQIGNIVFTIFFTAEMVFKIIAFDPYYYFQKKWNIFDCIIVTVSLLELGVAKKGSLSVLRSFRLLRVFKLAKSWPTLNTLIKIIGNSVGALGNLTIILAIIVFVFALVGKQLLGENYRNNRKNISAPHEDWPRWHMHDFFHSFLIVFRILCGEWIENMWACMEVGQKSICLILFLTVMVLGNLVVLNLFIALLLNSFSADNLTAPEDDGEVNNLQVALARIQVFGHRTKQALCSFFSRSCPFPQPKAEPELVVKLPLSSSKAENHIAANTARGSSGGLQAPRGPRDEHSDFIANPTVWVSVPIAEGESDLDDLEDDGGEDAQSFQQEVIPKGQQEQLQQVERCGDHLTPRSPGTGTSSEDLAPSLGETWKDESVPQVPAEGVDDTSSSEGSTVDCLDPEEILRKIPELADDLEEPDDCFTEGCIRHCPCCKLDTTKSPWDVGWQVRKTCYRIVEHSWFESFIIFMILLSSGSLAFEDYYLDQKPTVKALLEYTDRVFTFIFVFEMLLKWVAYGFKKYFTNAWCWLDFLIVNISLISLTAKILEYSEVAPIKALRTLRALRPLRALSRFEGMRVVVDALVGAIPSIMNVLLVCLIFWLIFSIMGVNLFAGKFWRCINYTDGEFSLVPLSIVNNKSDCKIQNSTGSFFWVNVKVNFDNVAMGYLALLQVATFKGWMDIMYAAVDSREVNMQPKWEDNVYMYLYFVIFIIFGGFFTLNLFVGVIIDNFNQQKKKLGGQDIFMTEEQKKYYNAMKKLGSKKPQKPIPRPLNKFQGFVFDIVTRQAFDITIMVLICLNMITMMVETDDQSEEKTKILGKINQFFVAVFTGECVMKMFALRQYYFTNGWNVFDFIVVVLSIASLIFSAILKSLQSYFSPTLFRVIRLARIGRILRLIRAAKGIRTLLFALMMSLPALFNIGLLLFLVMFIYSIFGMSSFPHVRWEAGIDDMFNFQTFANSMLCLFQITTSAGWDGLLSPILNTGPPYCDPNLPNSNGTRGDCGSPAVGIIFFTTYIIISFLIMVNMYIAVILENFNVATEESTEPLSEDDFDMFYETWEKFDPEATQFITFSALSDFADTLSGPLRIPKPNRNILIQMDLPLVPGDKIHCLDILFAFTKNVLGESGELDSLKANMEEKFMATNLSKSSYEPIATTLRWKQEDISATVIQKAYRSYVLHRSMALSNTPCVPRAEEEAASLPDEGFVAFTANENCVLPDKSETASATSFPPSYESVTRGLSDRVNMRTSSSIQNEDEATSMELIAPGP

[2] = molecular target: T1, Sodium channel protein type 10 subunit alpha; assay: Inhibition of human recombinant Nav1.8 channel expressed in HEK293 cells at 1 uM by whole cell voltage clamp technique; format: cell-based; procedure, shortened: as §1
Target sequence in this assay (Q9Y5Y9 whole entry, looked up): as above

[3] = molecular target: Sodium channel protein type 10 subunit alpha (Rattus norvegicus) (UniProt Q62968); assay: Blockade of Nav1.8 channel in rat dorsal root ganglion neurons assessed as inhibition of TTX-R current at 10 uM by whole cell patch clamp technique; format: tissue-based
Procedure, shortened: (§2)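 Whole-cell voltage clamp of TTX-resistant currents in dissociated rat DRG neurons. Pipette (mM): CsF 135, NaCl 5, CsCl 10, EGTA 5, HEPES 10, pH 7.2. Bath (mM): NaCl 22, choline Cl 110, CaCl2 1.8, MgCl2 0.8, HEPES 10, glucose 5, pH 7.4. Inactivated-state protocol with pre-pulse at V1/2 (−40 mV). Mean ± SEM of two to six determinations.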

[4] = molecular target: Sodium channel protein type 10 subunit alpha (Mus musculus, UniProt Q6QIY3); assay: Inhibition of mouse recombinant Nav1.8 channel expressed in HEK293 cells by isotopic efflux assay; format: cell-based
[5] = molecular target: T1, Sodium channel protein type 10 subunit alpha; assay: Inhibition of human recombinant Nav1.8 channel expressed in HEK293 cells by whole cell voltage clamp technique; format: cell-based; procedure, shortened: as §1
Target sequence in this assay (Q9Y5Y9 whole entry): as the sequence (Q9Y5Y9 whole entry, looked up) above

[6] = Cmax in Sprague-Dawley rat at 10 mg/kg, po; format: ADME, organism-based; parameters: dose 10 mg/kg, route oral; conditions: in vivo
Procedure, shortened: (§3)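 Rat pharmacokinetics after administration at 10 mg/kg in 10% DMSO/PEG400.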

[7] = system: Rattus norvegicus; assay: Effect on locomotor activity in po dosed Sprague-Dawley rat; format: functional
Procedure, shortened: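 Open-field locomotor activity recorded with photobeam activity monitors during the light cycle; groups of at least six rats, mean ± SEM.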

[8] = system: Rattus norvegicus; assay: Analgesic activity in po dosed Sprague-Dawley rat by rotarod test; format: functional
Procedure, shortened: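 Accelerating rotorod: after 30-min acclimation, rats placed on 9-cm rod ramping 0–20 rpm over 60 s; latency to fall recorded, maximum 60 s; three training sessions per rat. Groups of at least six rats; mean ± SEM.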

[9] = Volume of distribution at steady state in Sprague-Dawley rat at 10 mg/kg; format: ADME, organism-based; parameters: dose 10 mg/kg; conditions: in vivo, read-out: Vdss; procedure, shortened: as §3
[10] = molecular target: Sodium channel protein type 10 subunit alpha (Rattus norvegicus, UniProt Q62968); assay: Blockade of Nav1.8 channel in rat dorsal root ganglion neurons assessed as inhibition of TTX-R current by whole cell patch clamp technique; format: tissue-based; procedure, shortened: as §2
[11] = molecular target: Sodium channel protein type 5 subunit alpha (Homo sapiens, UniProt Q14524); assay: Inhibition of human recombinant Nav1.5 channel expressed in HEK293 cells by whole cell voltage clamp technique; format: cell-based
Procedure, shortened: (§4)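 HEK293 cells stably expressing recombinant human sodium channels, grown in high-glucose DMEM, 10% FBS, 2 mM sodium pyruvate, G418. Holding pre-pulse set at midpoint of steady-state inactivation for each subtype.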

[12] = molecular target: Sodium channel protein type 2 subunit alpha (Homo sapiens, UniProt Q99250); assay: Inhibition of human recombinant Nav1.2 channel expressed in HEK293 cells by whole cell voltage clamp technique; format: cell-based; procedure, shortened: as §4
[13] = system: Rattus norvegicus; assay: Analgesic activity in po dosed Sprague-Dawley rat by edge test; format: functional
Procedure, shortened: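 Balance test: rats placed on 0.5-cm-thick edges of a 40 × 40 × 36 cm plexiglass box, must pull up onto the edge and avoid falling; cut-off 2 min. Groups of at least six rats.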

[14] = Oral bioavailability in Sprague-Dawley rat at 10 mg/kg; format: ADME, organism-based; conditions: in vivo; procedure, shortened: as §3
[15] = Plasma clearance in Sprague-Dawley rat at 10 mg/kg; format: ADME, organism-based; parameters: dose 10 mg/kg; procedure, shortened: as §3
[16] = system: Rattus norvegicus; assay: Analgesic activity in po dosed Sprague-Dawley rat assessed as attenuation of mechanical allodynia in chung model of neuropathic pain; format: functional
[17] = Ratio of drug level in brain to plasma in Sprague-Dawley rat; format: ADME; conditions: brain
[18] = molecular target: Sodium channel protein type 10 subunit alpha (Rattus norvegicus) (UniProt Q62968); assay: Blockade of Nav1.8 channel in rat dorsal root ganglion neurons assessed as inhibition of TTX-R current at 0.3 uM by whole cell patch clamp technique; format: tissue-based; procedure, shortened: as §2
[19] = molecular target: T1, Sodium channel protein type 10 subunit alpha; assay: Inhibition of human recombinant Nav1.8 channel expressed in HEK293 cells at 0.3 uM by whole cell voltage clamp technique; format: cell-based; procedure, shortened: as §1
Target sequence in this assay (Q9Y5Y9 whole entry, looked up): as above

[20] = molecular target: Sodium channel protein type 10 subunit alpha (Rattus norvegicus) (UniProt Q62968); assay: Blockade of Nav1.8 channel in rat dorsal root ganglion neurons assessed as inhibition of TTX-R current at 1 uM by whole cell patch clamp technique; format: tissue-based; procedure, shortened: as §2
[21] = molecular target: T1, Sodium channel protein type 10 subunit alpha; assay: Inhibition of human recombinant Nav1.8 channel expressed in HEK293 cells at 0.03 uM by whole cell voltage clamp technique; format: cell-based; procedure, shortened: as §1
Target sequence in this assay (Q9Y5Y9 whole entry, looked up): as above

[22] = molecular target: Sodium channel protein type 10 subunit alpha (Rattus norvegicus) (UniProt Q62968); assay: Blockade of Nav1.8 channel in rat dorsal root ganglion neurons assessed as inhibition of TTX-R current at 3 uM by whole cell patch clamp technique; format: tissue-based; procedure, shortened: as §2

Chain of Sodium channel protein type 10 subunit alpha (Mus musculus, UniProt Q6QIY3) (Q6QIY3 whole entry): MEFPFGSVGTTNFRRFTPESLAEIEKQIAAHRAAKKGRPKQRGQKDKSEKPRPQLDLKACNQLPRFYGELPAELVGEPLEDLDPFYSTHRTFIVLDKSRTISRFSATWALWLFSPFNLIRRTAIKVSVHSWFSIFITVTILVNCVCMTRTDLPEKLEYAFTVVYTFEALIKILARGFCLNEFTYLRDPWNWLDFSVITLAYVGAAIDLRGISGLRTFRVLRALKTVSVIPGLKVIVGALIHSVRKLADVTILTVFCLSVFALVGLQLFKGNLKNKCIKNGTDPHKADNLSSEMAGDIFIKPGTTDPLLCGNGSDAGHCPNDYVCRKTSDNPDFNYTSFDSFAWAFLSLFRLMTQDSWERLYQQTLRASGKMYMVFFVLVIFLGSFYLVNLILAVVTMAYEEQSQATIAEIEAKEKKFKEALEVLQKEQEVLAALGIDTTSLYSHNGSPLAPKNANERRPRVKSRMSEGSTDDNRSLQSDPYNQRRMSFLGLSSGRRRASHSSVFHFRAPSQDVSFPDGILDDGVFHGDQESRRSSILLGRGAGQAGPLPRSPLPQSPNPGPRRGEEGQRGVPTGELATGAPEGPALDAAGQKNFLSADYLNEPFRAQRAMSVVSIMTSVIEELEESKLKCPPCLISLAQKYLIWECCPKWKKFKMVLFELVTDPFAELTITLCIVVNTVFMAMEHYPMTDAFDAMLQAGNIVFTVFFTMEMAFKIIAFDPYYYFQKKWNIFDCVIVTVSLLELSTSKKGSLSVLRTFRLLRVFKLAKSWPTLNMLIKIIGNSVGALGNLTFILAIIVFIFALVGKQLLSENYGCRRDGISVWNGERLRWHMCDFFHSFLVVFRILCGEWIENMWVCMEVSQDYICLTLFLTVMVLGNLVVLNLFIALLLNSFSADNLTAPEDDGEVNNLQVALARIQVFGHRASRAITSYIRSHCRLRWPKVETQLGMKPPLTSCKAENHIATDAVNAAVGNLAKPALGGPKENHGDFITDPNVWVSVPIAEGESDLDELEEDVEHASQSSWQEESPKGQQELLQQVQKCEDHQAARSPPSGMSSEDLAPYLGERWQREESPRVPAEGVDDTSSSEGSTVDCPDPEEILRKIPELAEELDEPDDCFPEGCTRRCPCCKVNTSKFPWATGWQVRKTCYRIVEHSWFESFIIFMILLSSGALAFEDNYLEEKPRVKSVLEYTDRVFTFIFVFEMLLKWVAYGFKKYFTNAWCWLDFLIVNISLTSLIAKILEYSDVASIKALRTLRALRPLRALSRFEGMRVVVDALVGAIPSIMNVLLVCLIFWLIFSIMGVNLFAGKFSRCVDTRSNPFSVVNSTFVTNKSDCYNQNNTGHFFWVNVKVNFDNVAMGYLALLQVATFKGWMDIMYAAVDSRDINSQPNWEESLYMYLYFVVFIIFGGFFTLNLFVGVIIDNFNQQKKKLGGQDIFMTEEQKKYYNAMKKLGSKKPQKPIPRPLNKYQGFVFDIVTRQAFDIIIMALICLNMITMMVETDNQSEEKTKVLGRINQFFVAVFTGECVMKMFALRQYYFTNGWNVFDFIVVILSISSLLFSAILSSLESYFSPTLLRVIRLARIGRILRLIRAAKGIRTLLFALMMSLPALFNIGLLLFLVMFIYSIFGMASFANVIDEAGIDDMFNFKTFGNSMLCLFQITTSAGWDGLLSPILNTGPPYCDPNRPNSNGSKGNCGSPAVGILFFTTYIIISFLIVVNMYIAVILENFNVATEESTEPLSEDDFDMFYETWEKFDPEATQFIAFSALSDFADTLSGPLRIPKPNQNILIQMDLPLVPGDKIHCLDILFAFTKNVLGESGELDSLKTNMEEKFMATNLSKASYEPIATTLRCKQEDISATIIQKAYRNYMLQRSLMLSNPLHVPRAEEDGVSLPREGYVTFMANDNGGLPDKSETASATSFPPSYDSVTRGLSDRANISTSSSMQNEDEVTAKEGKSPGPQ

inhibition [1]: 22%
inhibition [2]: 80%
Compound: O=C(c1ccc(-c2cccc(Cl)c2)o1)N1CCN(C2CCCCC2)CC1

inhibition [1]: 44%
inhibition [2]: 85%
inhibition [3]: 86%
Compound: CC(C)(C)c1ccc(-c2ccc(C(=O)N3CCNCC3)o2)cc1

IC50 [4]: 32 µM
Compound: O=C(c1ccc(-c2ccc(Cl)cc2)o1)N1CCOCC1

Compound: Nc1nnc(-c2cccc(Cl)c2Cl)c(N)n1 [LAMOTRIGINE]
IC50 [5]: 96 µM
Cmax [6]: 3500 ng/mL
ED50 [7]: > 390 µmol/kg
ED50 [8]: > 390 µmol/kg
Vd [9]: 0.98 L/kg
IC50 [10]: 25 µM
IC50 [11]: 62 µM
IC50 [12]: 10 µM
ED50 [13]: > 390 µmol/kg
bioavailability [14]: 79%
clearance [15]: 1 mL/min/kg
ED50 [16]: 47 µmol/kg
Ratio [17]: 26

inhibition [18]: 51%
IC50 [4]: 1.9 µM
Compound: CN1CCC(NC(=O)c2ccc(-c3ccc(Cl)cc3)o2)CC1

inhibition [19]: 12%
Compound: O=C(c1ccc(-c2ccc(Cl)cc2Cl)o1)N1CCN(C2CCCCC2)CC1

inhibition [20]: 67%
inhibition [19]: 93%
inhibition [21]: 68%
Compound: O=C(c1ccc(-c2ccc(Oc3ccccc3)cc2)o1)N1CCN(C2CCCCC2)CC1

IC50 [5]: 1 µM
Compound: C[C@@H](NC(=O)c1ccc(-c2ccc(Cl)cc2)o1)C(=O)N1CCN(CCCOc2ccc(C(=O)C3CC3)cc2)CC1

inhibition [22]: 31%
IC50 [4]: 9.9 µM
Compound: CN1CCN(C(=O)c2ccc(-c3ccc(Cl)cc3)o2)CC1

inhibition [18]: 52%
IC50 [4]: 1.6 µM
Compound: O=C(NCCCN1CCCCC1)c1ccc(-c2ccc(Cl)cc2)o1

inhibition [2]: 65%
Compound: CN(C)c1ccc(-c2ccc(C(=O)N3CCN(C4CCCCC4)CC3)o2)cc1
